Experimental data pooled from the literature.
Protocols differ between the studies behind these lines.
Read-out: cell growth or viability

Compound	cell line	assay	conditions	endpoint	result
N#C[Se]Cc1cc(=O)oc2cc(O)ccc12	T47D	SRB		GI50	35 µM
CC[C@@]1(O)C(=O)OCc2c1cc1n(c2=O)Cc2cc3ccccc3nc2-1	MIA PaCa-2	SRB	48 h	IC50	0.151 µM
O=[N+]([O-])c1ccc(NCCCCCCN=C=S)c2nonc12	T47D	MTT	24 h	IC50	1.2 µM
Cc1cc(=O)oc2cc(OCCCC[Se]C#N)ccc12	MIA PaCa-2	SRB		GI50	2.6 µM
CC(=O)c1c(C)c2cnc(Nc3ccc(C4CCN(CCS(C)(=O)=O)CC4)cn3)nc2n(C2CCCC2)c1=O	T47D	ATP luminescence	72 h	IC50	0.177 µM
N.N.[Cl][Pt][Cl]	JVM-3	ATP luminescence	10 µM, 72 h	inhibition	100%
O=C1c2ccccc2-c2c3c(cc4ccnc1c24)OCO3	T47D	MTT	75 h	IC50	15.9 µM
COC(=O)c1cc(C(C)=NNc2nc(-c3ccc(S(=O)(=O)F)cc3)cs2)ccc1O	T47D	MTT	96 h	IC50	26.3 µM
Cc1ncsc1-c1ccc([C@H](C)NC(=O)[C@@H]2C[C@@H](O)CN2C(=O)[C@@H](c2cc(N3CCC(CN4CCC(OC5CC(Oc6cc(N7C8CCC7CN(c7cc(-c9ccccc9O)nnc7N)C8)ccn6)C5)CC4)CC3)no2)C(C)C)cc1 (stereo partly shown)	LNCaP	ATP luminescence	7 days	IC50	0.0032 µM
C[S+]([O-])CCCCN=C=S (stereo not shown)	T47D	MTT	24 h	IC50	30.4 µM
